Experimental data published in ChEMBL document CHEMBL4828712, “Design of gp120 HIV-1 entry inhibitors by scaffold hopping via isosteric replacements” (Eur J Med Chem, 2021).
Active and inactive are the calls of the source. The rule behind the calls is not given here.

Key:
[1] = (§1) Cytotoxicity against human TZM-bl cells assessed as reduction in cell viability incubated for 3 days by XTT assay; type: cell-based; settings: TZM-bl cells, time 3 day
[2] = target: Human immunodeficiency virus type 1 reverse transcriptase (Human immunodeficiency virus 1, UniProt Q72547); assay: Inhibition of recombinant HIV1 reverse transcriptase by colorimetric assay
[3] = Inhibition of gp120 in HIV-1 NL4-3 HXB-2-Luc pseudotyped virus infected in human TZM-bl cells assessed as reduction in viral infection pretreated for 30 mins before viral infection and measured after 3 days by luciferase based single cycle infection assay; type: cell-based, HIV-1 M:B_HXB2R; settings: Human immunodeficiency virus 1, NL4-3, TZM-bl
Outline: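 Single-cycle infection of TZM-bl cells with the HIV-1 NL4-3-HXB2-Luc pseudotyped virus bearing Env of lab-adapted HIV-1 HXB-2 (CXCR4-tropic), with luciferase read-out.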

[4] = Cytotoxicity against CD4-negative dog Cf2Th-CCR5 cells assessed as reduction in cell viability incubated for 3 days by XTT assay; type: cell-based, Canis lupus familiaris; settings: time 3 day; for CC50: cf2th-ccr5, 72 h
Outline: (§2)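 Viability read by the colorimetric XTT method in the stated cell line, run alongside the antiviral assays on the same cells; CC50 calculated from the viability data; values reported as mean ± standard deviation.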

[5] = target: Envelope glycoprotein gp160 (Human immunodeficiency virus 1) (UniProt Q6QLK5); assay: Inhibition of gp120 in HIV-1 ADA infected in CD4-negative dog Cf2Th-CCR5 cells assessed as antagonism of viral entry by measuring inhibition of viral infection at 20 to 60 uM pretreated for 30 mins before viral infection and incubated for 48 hrs by luciferase assay; type: cell-based; settings: dose 20-60 µM, time 48.5 hrs
Chain of Envelope glycoprotein gp160 (Human immunodeficiency virus 1) (Q6QLK5 1-814): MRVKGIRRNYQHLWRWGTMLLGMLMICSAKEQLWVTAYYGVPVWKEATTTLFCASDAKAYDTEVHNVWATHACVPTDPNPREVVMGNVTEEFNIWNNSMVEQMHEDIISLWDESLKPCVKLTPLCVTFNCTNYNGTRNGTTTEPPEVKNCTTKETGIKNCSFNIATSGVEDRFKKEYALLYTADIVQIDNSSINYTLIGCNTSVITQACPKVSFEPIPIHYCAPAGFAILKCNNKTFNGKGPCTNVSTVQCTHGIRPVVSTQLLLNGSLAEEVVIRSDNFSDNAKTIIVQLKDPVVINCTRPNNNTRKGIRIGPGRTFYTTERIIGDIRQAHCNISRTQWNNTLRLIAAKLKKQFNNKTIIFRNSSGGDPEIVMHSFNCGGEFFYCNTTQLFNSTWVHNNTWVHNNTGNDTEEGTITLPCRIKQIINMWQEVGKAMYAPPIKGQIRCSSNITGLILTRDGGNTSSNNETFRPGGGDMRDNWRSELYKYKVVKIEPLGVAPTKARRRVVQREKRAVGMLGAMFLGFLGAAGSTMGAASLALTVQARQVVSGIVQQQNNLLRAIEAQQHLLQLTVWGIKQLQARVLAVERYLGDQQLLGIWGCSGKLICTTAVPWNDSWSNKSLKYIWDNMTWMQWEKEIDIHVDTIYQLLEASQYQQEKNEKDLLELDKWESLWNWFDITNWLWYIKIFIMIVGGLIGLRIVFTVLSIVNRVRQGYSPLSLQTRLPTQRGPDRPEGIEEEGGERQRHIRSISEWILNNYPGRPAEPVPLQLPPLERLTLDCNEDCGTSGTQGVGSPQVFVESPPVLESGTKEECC
Outline: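 CD4-negative Cf2Th-CCR5 cells infected with a luciferase-expressing recombinant CD4-dependent HIV-1 ADA pseudovirus under escalating compound concentrations. Read-out is relative infectivity: infection with compound divided by infection without compound. Three independent experiments, each run in triplicate.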

[6] = Inhibition of glycoprotein in VSV-G pseudotyped MLV virus infected in human U87/CD4/CCR5 cells assessed as inhibition of viral infection pretreated for 30 mins before viral infection and measured after 3 days by luciferase based single cycle infection assay; type: cell-based; settings: Murine leukemia virus
Outline: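 Specificity counter-screen in which U87-CD4-CCR5 cells are infected with the luciferase-reporter control pseudovirus MLV-GP/VSV-G/Luc; IC50 is derived from inhibition of infection.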

[7] = Cytotoxicity against human U87/CD4/CCR5 cells assessed as reduction in cell viability incubated for 3 days by XTT assay; type: cell-based; settings: time 3 day; for CC50 at 72 h: U87/CD4/CCR5 cells; outline: as §2
[8] = test system: TZM; assay: as §1; type: cell-based; settings: tzm, 72 h, time 3 day

Structure (SMILES) | CC50 at 72 h [1] [µM] | IC50 [3] [µM] | further results
CC1(C)CC(NC(=O)C(=O)Nc2ccc(Cl)cc2)CC(C)(C)N1 | 60 | 6.9 | IC50 [2]: > 300 µM; CC50 [4]: > 60 µM
Cc1cc(-c2ccc(C(F)(F)F)cn2)[nH]c1C(=O)NC(CN)c1ncc(CO)s1 (stereo not given) |  |  | CC50 [4]: > 47 µM; inhibition [5]: Active
Cc1nc([C@H](CN)NC(=O)NC(=O)c2ccc(Cl)cc2)sc1CO | > 54 | > 54 | 
NC[C@@H](NC(=O)c1ccc(NCC2CCCCC2)cc1)c1ncc(CO)s1 | 56.5 | > 15 | 
NC[C@@H](NC(=O)Cc1ccc(OCC2CCCCC2)cc1)c1ncc(CO)s1 | 27.9 | > 25 | 
Cc1nc([C@@H](CN)NC(=O)c2cc3cc(Cl)ccc3[nH]2)sc1CO | 47 | > 40 | 
Cc1nc([C@H](CN)NC(=O)c2cc3cc(Cl)ccc3[nH]2)sc1CO | > 55 | 50 | 
NC[C@H](NC(=O)c1ccc(C2CCCCC2)[nH]1)c1ncc(CO)s1 | > 57 | > 17 | 
NC[C@@H](NC(=O)c1ccc(-c2ccc(Cl)cc2)[nH]1)c1nccs1 | 38.9 | 2.4 | IC50 [6]: 12 µM; IC50 [2]: 31 µM; CC50 at 72 h [7]: 45.5 µM; CC50 at 72 h ([4]; CD4-negative Cf2Th-CCR5 cells): 24.7 µM; inhibition [5]: Active
O=C(N[C@@H](CC1CCNCC1)c1nc(CO)cs1)c1ccc(-c2ccc(C(F)(F)F)cc2)[nH]1 | > 40 | > 12.5 | 
NC[C@@H](NC(=O)C(=O)NCc1ccc(Cl)c(F)c1)c1ncc(CO)s1 | > 77.6 | > 15 | 
Cc1nc([C@@H](CN)NC(=O)C(=O)Nc2ccc(Cl)cc2)sc1CO | > 54 | > 27 | 
Cc1nc([C@H](CN)NC(=O)c2cc3ccccc3[nH]2)sc1CO | > 60 | > 60 | 
Cc1nc([C@H](CN)NC(=O)C(=O)Nc2ccc(Cl)cc2)sc1CO | > 54 | > 27 | 
NC[C@H](NC(=O)CNCc1ccc(Cl)cc1)c1ncc(CO)s1 | > 70 | > 23.4 | 
Cc1nc([C@H](CCN)NC(=O)C(=O)Nc2ccc(Cl)cc2)sc1CO | ≥ 38.3 | ≥ 14.7 | 

Structure (SMILES) | CC50 at 72 h [1] [µM] | IC50 [3] [µM] | further results
O=C(N[C@H](CC1CCNCC1)c1nc(CO)cs1)c1ccc(-c2ccc(C(F)(F)F)cc2)[nH]1 | > 40 | > 12.5 | 
Cc1nc([C@@H](CCN)NC(=O)C(=O)Nc2ccc(Cl)cc2)sc1CO | ≥ 46.6 | 10.6 | 
Cc1nc([C@@H](CN)NC(=O)c2cc3ccccc3[nH]2)sc1CO | > 60 | > 60 | 
NC[C@@H](NC(=O)CNCc1ccc(Cl)cc1)c1ncc(CO)s1 | > 70 | > 23.4 | 
Cc1nc([C@@H](CN)NC(=O)NC(=O)c2ccc(Cl)cc2)sc1CO | > 54 | > 54 | 
NC[C@@H](NC(=O)c1ccc(OCC2CCCCC2)cc1)c1ncc(CO)s1 | 28.2 | > 15 | 
NC[C@H](NC(=O)c1ccc(NCC2CCCCC2)cc1)c1ncc(CO)s1 | 56.5 | > 15 | 
NC[C@H](NC(=O)c1ccc(-c2ccc(Cl)cc2)[nH]1)c1nccs1 | 36.5 | 1 | IC50 [6]: 16.2 µM; IC50 [2]: 18.9 µM; CC50 at 72 h [7]: 59.1 µM
NC[C@@H](NC(=O)c1ccc(C2CCCCC2)[nH]1)c1ncc(CO)s1 | > 57 | > 17 | 
NC[C@H](NC(=O)Cc1ccc(OCC2CCCCC2)cc1)c1ncc(CO)s1 | 47.5 | > 25 | 
O=C(NC1CCNCC1)c1ccc(-c2ccc(Cl)c(F)c2)[nH]1 | 9.7 | 4.9 | 
NC[C@H](NC(=O)C(=O)NCc1ccc(Cl)c(F)c1)c1ncc(CO)s1 | > 77.6 | > 15 | 
NCCNC(=O)c1ccc(-c2ccc(Cl)c(F)c2)[nH]1 |  | 3.3 | CC50 [8]: 17.8 µM
O=C(NC1(c2nc(CO)cs2)CCNCC1)c1ccc(-c2ccc(C(F)(F)F)cc2)[nH]1 |  | 5 | IC50 [6]: 6.2 µM; CC50 [8]: 33.7 µM; IC50 [2]: 1.7 µM; CC50 ([7]; u87/cd4/ccr5, 72 h): 57.7 µM
NC[C@H](NC(=O)c1ccc(OCC2CCCCC2)cc1)c1ncc(CO)s1 | 26.5 | > 15 | 
